Measurements taken from paper PMC6331719 (The EMBO Journal, 2018).
Square brackets hold non-standard residues; d marks the D form. Ends that are not written are not given here. Peptide text beside a SMILES is read from it. * marks the point of attachment. DON = [N-]=[N+]=CC(=O)CC[C@H](N)C(=O)O; Cbz = O=C(OCc1ccccc1)*

How the values were obtained:
TG2 and CFTR = assay: Co-immunoprecipitation of TG2 and CFTR, Caco-2 cells; assay type: cell-based, human; settings: Caco-2, pre-treatment
TG2 = TG2 activity and TG2-catalysed crosslinking in Caco-2 cells; assay type: cell-based, human; settings: Caco-2, Z-DON or TG2 siRNA
[1] = system: CFTR (Caco-2 and T84 cells); assay: Iodide efflux by SPQ in intestinal epithelial cells; assay type: cell-based, human; settings: forskolin stimulation, 20 μg/ml 3 h, n = 3
CFTR (Caco‐2 cells) = assay: Ussing chamber, CFTR-dependent Cl- secretion in Caco-2 cells; assay type: cell-based, human; settings: for Effect on forskolin-inducible chloride current: Caco-2 or T84, 3 h, peptides 20 μg/ml, PT gliadin 500 μg/ml
Procedure, shortened: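 Caco-2 or T84 monolayers grown on 0.4-μm Transwells to 800–1,200 Ω cm2, then mounted in Ussing chambers. Ringer both sides, 37°C, gassed with 95% O2/5% CO2. Cells pretreated 3 h with peptides (20 μg/ml) or PT gliadin (500 μg/ml), or given bath peptides (100 μM, 3–5 min) after 100 μM amiloride. VX-770 10 μM for 5 min. Forskolin 20 μM; peak CFTRinh172-sensitive Isc.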

CFTR = assay: Co-immunoprecipitation of CFTR with biotinylated peptide, Caco-2 cells; assay type: binding, human; settings: Caco-2, biotinylated peptide, 1 h
[2] = system: recombinant human NBD1 (rhNBD1); assay: Surface plasmon resonance, rhNBD1; assay type: binding; settings: CM5 chip, 20°C, HEPES pH 7.4, 2 mM ATP, 5 mM MgCl2; at least three independent experiments
Procedure, shortened: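 NBD1 was recombinant human residues 389–678, immobilised by amine coupling to 2000 RU; a blank flow cell served as reference. Running buffer also contained 150 mM NaCl, 0.05% Tween-20 and 1 mM DTT, at a flow of 20 μl/min. Each run used three start-up buffer injections, a zero control, then a concentration series of peptide analyte.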

NBD1 = NBD1 (Homo sapiens, UniProt P13569, F429S/F494N/Q637R); assay: NBD1 ATPase activity; assay type: biochemical
NBD1, sequence (P13569 389-678 F429S/F494N/Q637R): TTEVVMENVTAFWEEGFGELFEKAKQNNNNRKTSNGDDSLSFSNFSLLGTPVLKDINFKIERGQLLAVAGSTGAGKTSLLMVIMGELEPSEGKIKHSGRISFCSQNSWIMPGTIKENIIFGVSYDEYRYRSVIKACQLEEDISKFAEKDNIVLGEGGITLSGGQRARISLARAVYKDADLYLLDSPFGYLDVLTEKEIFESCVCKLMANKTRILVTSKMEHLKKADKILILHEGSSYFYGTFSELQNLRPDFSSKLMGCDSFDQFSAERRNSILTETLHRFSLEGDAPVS

Caco‐2 and T84 cells = assay: Cell viability of Caco-2 / T84 cells; assay type: cell-based, human; settings: 3 h
TG2 and NBD1 = assay: Blue native PAGE, peptide with TG2 and rhNBD1; assay type: binding, human; settings: Ca2+-activated TG2, biotinylated peptide
Procedure, shortened: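 Recombinant proteins and the indicated peptides were pre-incubated together at 4°C for 30 min in buffer. Samples were then run under native conditions to preserve peptide/protein complexes.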

enterocytes / T cells = settings: ref Maiuri et al, 2003; Meresse et al, 2009; Barone et al, 2014; cited from earlier work
celiac PBMC = assay: Caco-2 / celiac PBMC bidimensional co-culture, cytokine release; assay type: cell-based, human; settings: lower compartment, celiac vs control PBMC
[3] = molecular target: wild‐type human NBD1[389–673], without any solubilizing mutations (human, UniProt P13569-1 389-673); assay: native gel or EMSA
wild‐type human NBD1[389–673], without any solubilizing mutations, sequence (P13569 389-673, change not shown): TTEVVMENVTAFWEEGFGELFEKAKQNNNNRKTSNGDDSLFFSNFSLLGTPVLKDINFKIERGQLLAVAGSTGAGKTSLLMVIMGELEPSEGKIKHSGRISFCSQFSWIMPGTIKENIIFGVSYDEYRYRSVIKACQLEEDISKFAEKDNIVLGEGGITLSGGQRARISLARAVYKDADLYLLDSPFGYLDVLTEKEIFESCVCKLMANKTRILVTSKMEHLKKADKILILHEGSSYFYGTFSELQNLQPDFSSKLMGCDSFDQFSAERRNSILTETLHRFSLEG

With `CC(=O)OCOC(=O)CN(CC(=O)OCOC(C)=O)c1ccccc1OCCOc1ccccc1N(CC(=O)OCOC(C)=O)CC(=O)OCOC(C)=O` [BAPTA‐AM] the “Prevention of P31–43-induced TG2–CFTR interaction” value (TG2 and CFTR) was “prevented”.

In the case of `COC(=O)[C@H](CC(C)C)NC(=O)[C@@H]1CCCN1C(=O)[C@@H](NC(=O)[C@H](CCC(=O)C=[N+]=[N-])NC(=O)OCc1ccccc1)C(C)C` [Z‐DON] (Cbz-[DON]VPL-OMe), the “Inhibition of P31–43-induced glutamine-lysine bonds in CFTR immunoprecipitates” value (TG2) is reported as “undetectable” and the “Prevention of P31–43-induced TG2–CFTR interaction” value (TG2 and CFTR) is reported as “prevented”.

For GAVAAVGVVAGA [PGAV], the “Effect on rate of iodide efflux” value [1] was “not by P57–68 or PGAV” and the “Effect on forskolin-inducible chloride current” value (CFTR (Caco‐2 cells)) was “but not P57–68, P33‐mer or PGAV”.

With LGQAAPFPPAAPY [4QA] the “Co-immunoprecipitation with CFTR” value (CFTR) was “marginal interaction with CFTR protein”, the “SPR binding to rhNBD1” value [2] was “strongly reduced as compared to unmutated P31–43” and the “Inhibition of CFTR function by modified peptide” value (CFTR (Caco‐2 cells); Caco-2, 1 h) was “largely unable to inhibit CFTR function”.

With “LGQQQPFPPQQPY-NH2 [P31–43, LGQQQPFPPQQPY]” the IC50 (NBD1) was 55.1 µM and the “Effect on cell viability” value (Caco‐2 and T84 cells) was “did not affect cell viability”.

In the case of “LQLQPFPQPQLPY PQPQLPYPQPQLPYPQPQPF [P33‐mer]”, the “Effect on forskolin-inducible chloride current” value (CFTR (Caco‐2 cells)) is reported as “but not P57–68, P33‐mer or PGAV”.

With QLQPFPQPQLPY [P57–68] the “Binding to TG2 and complex formation with NBD1” value (TG2 and NBD1) was “but not P57–68”, the “Effect on rate of iodide efflux” value [1] was “not by P57–68 or PGAV” and the “SPR binding to rhNBD1” value [2] was “failed to induce any signal”. For the same molecule, the “Enterocyte stress / T cell activation” value (enterocytes / T cells) was “activating T cells in the absence of any toxic effect on epithelial cells”, the “IFN-γ production” value (celiac PBMC) was “but not the P57–68 or P31–43 alone” and the “Effect on forskolin-inducible chloride current” value (CFTR (Caco‐2 cells)) was “but not P57–68, P33‐mer or PGAV”.

LGQQQPFPPQQPY (also: biotin tag, position not given here) [biotinylated P31–43]: binds [3].
